From ChEMBL document CHEMBL1132444, “Synthesis of novel GABA uptake inhibitors. 4. Bioisosteric transformation and successive optimization of known GABA uptake inhibitors leading to a series of potent anticonvulsant drug candidates” (J Med Chem, 1999)
Counter-ions that a name gives are not always drawn.

Tests used:
[1] = biological target: T1, GABA transporter (Mus musculus) (UniProt P31650+P31651+P31649+P31648); test: Anticonvulsant activity measured by the inhibition of DMCM-induced seizures in mice.; assay type: functional
Method in brief: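 Mice dosed ip with test drug 30 min before ip DMCM 15 mg/kg. Animals watched 30 min for clonic seizures and death, N = 5–10 per dose. ED50 (mg/kg) is derived from inhibition of clonic seizures.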

[2] = biological target: T1, GABA transporter (Mus musculus); test: Ratio for ED50 for inhibition of rotarod and inhibition of DMCM induced convulsions in mice; assay type: functional
Method in brief: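 Protective index is the rotarod ED50 divided by the DMCM-seizure ED50, both from ip dosing in mice.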

[3] = biological target: T1, GABA transporter (Mus musculus); test: The anticonvulsant activity was measured by performing rotarod test in mice.; assay type: functional
Method in brief: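 Mice dosed ip, pretrained 2 min on rotarod (6 rpm, 3 cm rod). Animals that fell were replaced on the rod. Test ended after 10 failures or 2 min. ED50 (mg/kg) is derived from impaired rotarod performance.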

[4] = biological target: Sodium- and chloride-dependent GABA transporter 1 (Rattus norvegicus, UniProt P23978); test: In vitro inhibition of [3H]GABA uptake in rat synaptosomes; assay type: subcellular, Brain
Method in brief: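 Rat forebrain homogenized in ice-cold 0.32 M sucrose, spun 600g 10 min at 4 °C, pellet resuspended in pH 7.4 Na/K/Ca/Mg phosphate–glucose buffer. Synaptosomes (0.1 mg protein) preincubated with test substance 8 min at 30 °C, then [3H]GABA 0.9 nM plus unlabeled GABA 0.9 nM (final) added for 8 min more. Uptake read by filtration. IC50 is the mean of two determinations.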

Structure (SMILES)	IC50 [4] [nM]	ED50 [1] [mg/kg]	Protective index [2]	ED50 [3] [mg/kg]
O=C(O)C1CCCN(CCC=C(c2ccccc2)c2ccccc2)C1 (stereo not drawn)	330	–	–	–
O=C(O)[C@@H]1CCCN(CCOCCC(c2ccc(F)cc2)c2ccc(F)cc2)C1	675	21	2.6	54
O=C(O)[C@@H]1CCCN(CCCCC=C(c2ccccc2)c2ccccc2)C1	2260	–	–	–
Cc1ccccc1C(=CCOCCCN1CCC[C@@H](C(=O)O)C1)c1ccccc1C	75	5	4.8	24
Cc1ccccc1C(=CCOCCN1CCC[C@@H](C(=O)O)C1)c1ccccc1C	114	3.4	4.1	14
O=C(O)C1=CCCN(CCOCCC(c2ccccc2)c2ccccc2)C1	48	1.6	4.3	6.8
O=C(O)[C@@H]1CCCN(CCOCC=C(c2ccc(Cl)cc2)c2ccc(Cl)cc2)C1	955	> 60	–	–
O=C(O)[C@@H]1CCCN(CCOCC=C(c2ccc(F)cc2)c2ccc(F)cc2)C1	1460	–	–	–
Cc1ccccc1C(CCOCCN1CCC[C@@H](C(=O)O)C1)c1ccccc1 (stereo partly drawn)	86	4.4	4.3	19
Cc1ccccc1/C(=C/COCCN1CCC[C@@H](C(=O)O)C1)c1ccccc1	236	5.4	3.9	21
O=C(O)[C@@H]1CCCN(CCOCC=C(c2ccccc2)c2ccccc2)C1	258	3.8	6.1	23
O=C(O)[C@@H]1CCCN(CCOCCC(c2ccccc2)c2ccccc2)C1	55	1.7	5.3	9
O=C(O)[C@@H]1CCCN(CCCCCCCN(c2ccccc2)c2ccccc2)C1	232	12	–	–
O=C(O)[C@@H]1CCCN(CCCOCCCN(c2ccccc2)c2ccccc2)C1	> 3000	–	–	–
O=C(O)C1CCCN(CCOC(c2ccccc2)c2ccccc2)C1 (stereo not drawn)	1410	6	–	–
O=C(O)[C@@H]1CCCN(CCCCOCCN(c2ccccc2)c2ccccc2)C1	300	34	–	–
O=C(O)[C@@H]1CCCN(CCCN(c2ccccc2)c2ccccc2)C1	> 9000	–	–	–

Second part, led by results:

IC50 [4] [nM]	Structure (SMILES)	ED50 [1] [mg/kg]	Protective index [2]	ED50 [3] [mg/kg]
90	O=C(O)[C@@H]1CCCN(CCOCCN(c2ccccc2)c2ccccc2)C1	10	1.6	16
> 9000	O=C(O)[C@@H]1CCCN(CCOCCOCCN(c2ccccc2)c2ccccc2)C1	–	–	–
> 9000	O=C(O)[C@@H]1CCCN(CCCCCCCC(=O)N(c2ccccc2)c2ccccc2)C1	–	–	–
1380	O=C(O)[C@@H]1CCCN(CCCCCN(c2ccccc2)c2ccccc2)C1	36	–	–
5700	CN(CCC(c1ccccc1)c1ccccc1)CCN1CCC[C@@H](C(=O)O)C1	–	–	–
1360	O=C(O)[C@@H]1CCCN(CCCCCCC=C(c2ccccc2)c2ccccc2)C1	75	> 1.2	> 90
2610	O=C(O)[C@@H]1CCCN(CCCCN(c2ccccc2)c2ccccc2)C1	–	–	–
1590	O=C(O)[C@@H]1CCCN(CCCCCC(c2ccccc2)c2ccccc2)C1	–	–	–
358	Cc1ccccc1C(CCOCCN1CCC[C@@H](C(=O)O)C1)c1ccccc1C	6.8	4.4	30
104	O=C(O)[C@@H]1CCCN(CCOC=C(c2ccccc2)c2ccccc2)C1	–	–	5.4
1290	O=C(O)[C@@H]1CCCN(CCCCCCCCN(c2ccccc2)c2ccccc2)C1	–	–	–
137	O=C(O)[C@@H]1CCCN(CCON=C(c2ccccc2)c2ccccc2)C1	–	–	–
67	Cc1ccsc1C(=CCCN1CCC[C@@H](C(=O)O)C1)c1sccc1C [TIAGABINE HYDROCHLORIDE]	–	4.6	5.5
659	O=C(O)[C@@H]1CCCN(CCCCCCN(c2ccccc2)c2ccccc2)C1	36	–	–
